# An excerpt weighted towards active compounds, which were near 1.9% of everything screened.
# PLC-beta3 inh: PLC-beta3 (human) inhibition, primary screen; inhibition, % at 12.2 µM; Purified PLC-beta3, fluorogenic substrate, fluorescence; Q01970; 0.18% of 370,000 active; in the data active means inhibition above about 11%;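 further: 0% = median of compound wells on plate and 100% = full blocker control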
# PLC-gamma1 inh: PLC-gamma1 (human) inhibition, primary screen; P19174; purified PLC-gamma1, fluorogenic substrate, fluorescence; inhibition, % at 12.2 µM; 0.84% of 370,000 active; AID 720700; in the data active means inhibition above about 9.5%
# DAGLB inh: diacylglycerol lipase beta (human) inhibition; inhibition, % at 5.17 µM; Q8NCG7; HEK293T DAGLB membrane lysate, EnzChek fluorogenic substrate; 0.059% of 340,000 active; in the data active means inhibition above about 34%;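 further: 0% = enzyme with vehicle and 100% = wells lacking enzyme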
# sPLA2-III inh: Blocks human group III sPLA2 activity. QFRET BODIPY PC-A2 liposome hydrolysis, fluorescence. inhibition, % at 12.2 µM. 0.56% of 370,000 active. AID 743126;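 active means inhibition above mean plus 3 SD of compounds lying within the high and low control bounds, cut at about 19% in these data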;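 further: 0% = median of test compound wells and 100% = no enzyme DMSO wells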
# Tb MetRS inh: blocks T. brucei methionyl-tRNA synthetase activity; purified T. brucei MetRS, ATP depletion, Kinase-Glo luminescence; 0.4% of 360,000 active; inhibition, % at 11.9 µM; AID 624268;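 active means inhibition above a per-plate cutoff of the control wells' mean inhibition plus 3 SD, cut at about 5.5% in these data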;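 further: 0% = DMSO wells median and 100% = median of wells with control inhibitor compound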
#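 Test system – parasite MetRS enzyme · Reagent – substrates ATP, L-methionine and bulk Escherichia coli tRNA · Doses – 11.9 µM compound single dose, 0.9% DMSO · Times – 15 min enzyme-compound preincubation, 2 h reaction, 10 min detection, 25 °C · Signal – Kinase-Glo luminescence, ATP depletion format · Controls – DMSO-only wells as low control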
# TbMetRS confirm: confirmation of Trypanosoma brucei MetRS inhibitors | shares compounds with Tb MetRS inh | T. brucei MetRS enzyme, luminescence (ATP depletion) | inhibition, % at 11.9 µM | 93% of 1,400 active; in the data active means inhibition above about 7%
# Jurkat tox: Jurkat T cell cytotoxicity for MetRS hits. Jurkat cells viability, ATP luminescence. shares compounds with Tb MetRS inh. inhibition, % at 8.3 µM. 12% of 1,400 active; in the data active means inhibition above about 15%;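 further: 0% = vehicle and 100% = reference inhibitor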
# TbMetRS FP orth: T. brucei MetRS inhibition, orthogonal assay. purified T. brucei MetRS, fluorescence polarization. inhibition, % at 11.9 µM. shares compounds with Tb MetRS inh. 44% of 1,400 active; in the data active means inhibition above about 17%;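 further: 0% = vehicle wells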
# * marks the source's active call; other numbers are inactive results; i = inactive; · = no result given.
SMILES,PLC-beta3 inh,PLC-gamma1 inh,DAGLB inh,sPLA2-III inh,Tb MetRS inh,TbMetRS confirm,Jurkat tox,TbMetRS FP orth
O=C(NCC(=O)N(c1cccnc1)C(C(=O)NC1CCCCC1)c1cccnc1)c1ccco1 (stereo not given),-2,-2,2,0,0,·,·,·
Clc1ccc(OCCCn2ccnc2)c(Br)c1,3,3,-3,-21,13*,22*,5,13
Cc1[nH]c2ccccc2c1CC(=O)Nc1ccc(Oc2cccnc2)cc1,-7,-6,·,-33,·,·,·,·
O=C(COC(=O)CCCOc1ccc(Cl)cc1Cl)NCc1ccccc1,1,1,-4,-20,40*,57*,-5,43*
O=C(O)CC(c1ccccc1)n1cccc1 (stereo not given),-1,-2,3,1,0,·,·,·
CN(C)C(CNc1ncnc2sccc12)c1ccccc1 (stereo not given),-1,-3,1,6,8.0*,1,-4,-1
COc1cc(/C=C2/C(=O)NN(c3cccc(C)c3)C2=O)cc([N+](=O)[O-])c1O,4,1,16,-10,0,·,·,·
CO[C@@H]1CN(C)C(=O)c2cc(NC(=O)NC3CCCCC3)ccc2OC[C@@H](C)N(CC2CCOCC2)C[C@@H]1C,5,-3,·,5,0,·,·,·
O=C(NC1CCCCC1)C(c1ccc2ncccc2c1)N(Cc1ccccc1)C(=O)c1cccs1 (stereo not given),-2,2,1,-8,0,·,·,·
CCCN(C(=O)CCNC(=O)Cn1cnc2ccccc2c1=O)c1cccc(Cl)c1,·,·,-1,·,-1,·,·,·
COc1ccc(-c2nc(CS(=O)(=O)CC(=O)Nc3ccc(Cl)cc3)c(C)o2)cc1,2,-2,-2,-26,12*,34*,46*,26*
O=S(=O)(c1ccccc1)c1nc(Nc2cccc(O)c2)sc1Cl,-4,-2,-1,-29,10*,20*,18*,6
Cc1[nH]c(C)c(S(=O)(=O)Nc2cccc(Cl)c2C)c1C(=O)N1CCCCC1,-4,1,-1,-3,24*,41*,1,20*
Cc1ccccc1CN1CCCCC(NC(=O)C2CCCC2)C1=O (stereo not given),1,2,·,16,·,·,·,·
O=C(O)CC1S/C(=N/N=C/c2ccc(-c3ccc(Cl)cc3[N+](=O)[O-])o2)NC1=O (stereo not given),-14,-10,10,-8,11*,14*,-4,12
C[C@@H]1[C@@H](c2ccccc2)OC(O)([C@H](Cc2ccccc2)NC(=O)OC(C)(C)C)CN1C (stereo not given in full),3,0,·,-12,·,·,·,·
CC1(C)CC(=O)N(CC(=O)N2CCN(c3cccc(Cl)c3Cl)CC2)c2ccccc2S1(=O)=O,-2,2,·,-4,·,·,·,·
O=C(NNC(=O)c1cc2ccccc2[nH]1)OCc1ccccc1,-4,-1,-1,-6,13*,46*,-12,19*
O=C(NNC(=O)c1ccc2nonc2c1)Nc1ccc(Cl)cc1,-7,1,·,-22,10*,20*,5,8
FC(F)(F)Oc1cccc(Cn2ccc3ccc(-c4ccc5ccn(Cc6ccccc6)c5c4)cc32)c1,-77,-57,·,16,·,·,·,·
O=C(O)CCc1ccc(-c2ccc(Br)cc2)n1-c1ccc(O)cc1,-88,-66,2,-78,5.7*,16*,-6,7
C=CCN(CC#CC(=C)C)CC1CC1,0,-3,·,4,·,·,·,·
O=C(Nc1ccccc1)Nc1nc2ncccn2c1-c1ccc(C(F)(F)F)cc1,i,-489,·,12,·,·,·,·
COc1cccc(C2CC(c3ccc(Cl)cc3Cl)Nc3nc(N)nn32)c1 (stereo not given),-23,-20,5,5,8.3*,13*,4,5
OCCNc1nc(Nc2cccc(O)c2)nc2ccccc12,-1,-1,0,-8,18*,44*,2,14
O=c1cc(CSc2ccc(Cl)cc2)[nH]c2[nH]n(-c3ccccc3)c(=O)c12,-14,0,21,14,8.5*,26*,17*,7
CC(C)(C)C1c2[nH]c3ccccc3c2CCN1Cc1cccc(OCCO)c1 (stereo not given),-54,-41,-4,-13,9.1*,7.1*,3,6
CCn1cc(C(=O)OCc2ccccc2)c(=O)c2ccc(C)nc21,1,-2,-6,5,-1,·,·,·

# High-throughput results from PubChem BioAssay.
